Assay results as given in ChEMBL document CHEMBL3414491, “Synthesis and antitumor activities evaluation of m-(4-morpholinoquinazolin-2-yl)benzamides in vitro and in vivo” (Eur J Med Chem, 2015).
Active and inactive are the calls of the source. No cut-off for these calls is given here.

Key:
[1] = tested on: A549; assay: Antiproliferative activity against human A549 cells after 72 hrs by MTT assay; format: functional, cell-based; conditions: A549, 72 h
How it was run: (§1)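 MTT: cells seeded at 1500–4000 per well, grown 24 h, then given serial dilutions (1% DMSO final) for 72 h at 37 °C. MTT was added for 4 h, formazan dissolved in DMSO and absorbance read at 490 nm. Three separate experiments in triplicate; IC50 is the concentration giving 50% cell death versus control.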

[2] = tested on: MCF7; assay: Antiproliferative activity against human MCF7 cells after 72 hrs by MTT assay; format: functional, cell-based; conditions: MCF7, 72 h; how it was run: as §1
[3] = Antiproliferative activity against human HCT116 cells after 72 hrs by MTT assay; format: functional, cell-based; conditions: HCT-116, 72 h; how it was run: as §1
[4] = Antiproliferative activity against human U87MG cells after 72 hrs by MTT assay; format: functional, cell-based, U-87MG ATCC; conditions: U-87 MG; how it was run: as §1
[5] = Inhibition of PI3K-mediated PI3K/Akt/mTOR pathway in human HCT116 cells assessed as reduction in Akt Ser473 phosphorylation at 10 uM incubated for 1 hr by Western blot method; format: cell-based; conditions: HCT-116
How it was run: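 HCT-116 cells were seeded at 5 × 10⁵ per well and grown 16 h at 37 °C, then exposed to 10 µM for 1 h; vehicle control was 0.5% DMSO. Lysates were normalised by BCA, run on 10% SDS-PAGE, transferred to nitrocellulose and probed for AKT and p-Ser473 AKT, with β-actin as loading control. Detection was by chemiluminescence; bands were quantified densitometrically.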

[6] = molecular target: PI3K p110 beta/p85 alpha (Homo sapiens, UniProt P42338); assay: Inhibition of p110beta/p85alpha (unknown origin) using L-alpha-phosphatidylinositol incubated for 40 mins by ADP depletion detection based luciferase assay; format: protein-complex assay
Sequence of PI3K p110 beta/p85 alpha (P27986 whole entry): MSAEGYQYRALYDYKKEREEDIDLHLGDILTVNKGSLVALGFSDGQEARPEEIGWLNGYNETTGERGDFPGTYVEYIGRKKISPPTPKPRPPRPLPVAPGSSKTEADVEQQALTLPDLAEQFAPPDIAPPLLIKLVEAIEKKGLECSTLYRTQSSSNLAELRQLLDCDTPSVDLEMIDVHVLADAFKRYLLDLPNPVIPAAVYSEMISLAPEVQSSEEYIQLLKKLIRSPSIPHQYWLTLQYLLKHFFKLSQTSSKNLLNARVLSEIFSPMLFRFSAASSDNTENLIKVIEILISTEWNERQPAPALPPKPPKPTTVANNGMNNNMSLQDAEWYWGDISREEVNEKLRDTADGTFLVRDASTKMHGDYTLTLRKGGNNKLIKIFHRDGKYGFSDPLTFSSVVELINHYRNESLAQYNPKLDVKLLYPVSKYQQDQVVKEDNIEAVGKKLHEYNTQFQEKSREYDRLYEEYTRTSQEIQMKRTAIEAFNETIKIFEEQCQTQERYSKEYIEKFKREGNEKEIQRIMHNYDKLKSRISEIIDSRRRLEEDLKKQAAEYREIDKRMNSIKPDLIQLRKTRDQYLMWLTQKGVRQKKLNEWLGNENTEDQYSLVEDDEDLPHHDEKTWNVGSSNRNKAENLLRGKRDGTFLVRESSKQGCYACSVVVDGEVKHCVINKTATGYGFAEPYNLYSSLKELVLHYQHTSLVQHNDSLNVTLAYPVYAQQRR
Sequence of PI3K p110 beta/p85 alpha (P42338 whole entry): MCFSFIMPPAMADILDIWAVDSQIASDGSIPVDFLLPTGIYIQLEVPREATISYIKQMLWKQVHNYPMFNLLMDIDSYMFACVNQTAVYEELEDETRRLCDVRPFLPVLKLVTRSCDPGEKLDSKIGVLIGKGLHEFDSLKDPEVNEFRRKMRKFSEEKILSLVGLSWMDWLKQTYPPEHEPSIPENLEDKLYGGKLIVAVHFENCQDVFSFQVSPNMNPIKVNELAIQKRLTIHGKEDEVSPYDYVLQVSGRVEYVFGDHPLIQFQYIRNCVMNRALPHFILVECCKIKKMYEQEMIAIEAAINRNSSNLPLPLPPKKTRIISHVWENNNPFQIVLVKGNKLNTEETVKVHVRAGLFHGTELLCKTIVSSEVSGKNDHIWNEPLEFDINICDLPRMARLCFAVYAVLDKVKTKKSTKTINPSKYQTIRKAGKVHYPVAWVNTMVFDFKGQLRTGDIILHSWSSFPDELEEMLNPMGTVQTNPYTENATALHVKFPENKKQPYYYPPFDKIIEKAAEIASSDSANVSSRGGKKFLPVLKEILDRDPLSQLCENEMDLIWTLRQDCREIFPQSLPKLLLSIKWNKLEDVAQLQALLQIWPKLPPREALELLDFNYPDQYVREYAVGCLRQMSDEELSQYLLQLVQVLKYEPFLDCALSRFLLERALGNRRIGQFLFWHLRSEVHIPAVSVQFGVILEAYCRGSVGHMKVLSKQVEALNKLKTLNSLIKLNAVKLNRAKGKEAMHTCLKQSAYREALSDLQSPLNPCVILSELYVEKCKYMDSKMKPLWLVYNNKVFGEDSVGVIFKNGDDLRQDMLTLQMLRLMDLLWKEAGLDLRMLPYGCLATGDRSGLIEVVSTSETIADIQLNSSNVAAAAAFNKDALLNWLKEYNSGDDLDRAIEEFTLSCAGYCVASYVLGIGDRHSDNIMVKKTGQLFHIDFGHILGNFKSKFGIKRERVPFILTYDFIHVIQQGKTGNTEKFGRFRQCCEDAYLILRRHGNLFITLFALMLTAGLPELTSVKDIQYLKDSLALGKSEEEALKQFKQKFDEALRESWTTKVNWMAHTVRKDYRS

[7] = tested on: CCRF S-180; assay: Antitumor activity against mouse S180 cells homografted in mouse assessed as reduction tumor weight at 30 mg/kg, po once daily for 8 days; format: functional; conditions: CCRF S-180, 192 h
How it was run: (§2)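 Mice (19.6 g average) had 3 × 10⁶ S180 cells injected subcutaneously into the flank and were randomized into three groups of 8. From the next day they received compound in NMP/PEG400/H2O (1:8:1) orally once daily for 8 days, or solvent alone. Body weights were recorded daily. On Day 9 tumors and bodies were weighed and tumor-weight inhibitory ratios calculated.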

[8] = tested on: HCT-116; assay: Induction of apoptosis in human HCT116 cells assessed as early apoptotic cells level at 1 uM after 24 hrs by annexin V-FITC/propidium iodide staining based flow cytometry (reference value: 4.36%); format: functional
How it was run: (§3)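 HCT-116 cells were seeded at 1.5 × 10⁵ per well, grown 24 h, then treated 24 h; vehicle control was 0.5% DMSO. Cells were stained with an Annexin V-FITC/PI kit and analysed by flow cytometry. Q4 = early apoptotic, Q2 = late apoptotic; apoptosis rate = Q2 + Q4. Means of three independent experiments.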

[9] = tested on: HCT-116; assay: Induction of apoptosis in human HCT116 cells assessed as early apoptotic cells level at 3 uM after 24 hrs by annexin V-FITC/propidium iodide staining based flow cytometry (reference value: 4.36%); format: functional; how it was run: as §3
[10] = tested on: HCT-116; assay: Induction of apoptosis in human HCT116 cells assessed as late apoptotic cells level at 1 uM after 24 hrs by annexin V-FITC/propidium iodide staining based flow cytometry (reference value: 3.08%); format: functional; how it was run: as §3
[11] = tested on: Mus musculus; assay: Toxicity in mouse homografted with mouse S180 cells assessed as effect on body weight at 30 mg/kg, po once daily for 8 days; format: organism-based, CCRF S-180; set-up: dose 30 mg/kg, route oral; conditions: in vivo, 192 h; how it was run: as §2
[12] = tested on: HCT-116; assay: Induction of cellular morphological changes in human HCT116 cells assessed as induction of cell shrinking at 1 and 10 uM after 24 hrs by Hoechst staining based phase contrast microscopy; format: functional
How it was run: (§4)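 HCT-116 cells (15,000 per well) were grown 24 h, then exposed to 0.1, 1 or 10 µM for 24 h; vehicle control was 0.5% DMSO. Cells were photographed under phase-contrast microscopy, then stained with Hoechst 33258 for 0.5 h at 37 °C, washed with PBS and viewed by fluorescence microscopy.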

[13] = tested on: HCT-116; assay: Induction of cellular morphological changes in human HCT116 cells assessed as induction of vacuolization at 1 and 10 uM after 24 hrs by Hoechst staining based phase contrast microscopy; format: functional, cell-based; how it was run: as §4
[14] = molecular target: PI3-kinase p110-delta/p85-alpha (Homo sapiens, UniProt O00329); assay: Inhibition of p110delta/p85alpha (unknown origin) using L-alpha-phosphatidylinositol incubated for 40 mins by ADP depletion detection based luciferase assay; format: protein-complex assay
Sequence of PI3-kinase p110-delta/p85-alpha (P27986 whole entry): as the sequence (P27986 whole entry) above
Sequence of PI3-kinase p110-delta/p85-alpha (O00329 whole entry): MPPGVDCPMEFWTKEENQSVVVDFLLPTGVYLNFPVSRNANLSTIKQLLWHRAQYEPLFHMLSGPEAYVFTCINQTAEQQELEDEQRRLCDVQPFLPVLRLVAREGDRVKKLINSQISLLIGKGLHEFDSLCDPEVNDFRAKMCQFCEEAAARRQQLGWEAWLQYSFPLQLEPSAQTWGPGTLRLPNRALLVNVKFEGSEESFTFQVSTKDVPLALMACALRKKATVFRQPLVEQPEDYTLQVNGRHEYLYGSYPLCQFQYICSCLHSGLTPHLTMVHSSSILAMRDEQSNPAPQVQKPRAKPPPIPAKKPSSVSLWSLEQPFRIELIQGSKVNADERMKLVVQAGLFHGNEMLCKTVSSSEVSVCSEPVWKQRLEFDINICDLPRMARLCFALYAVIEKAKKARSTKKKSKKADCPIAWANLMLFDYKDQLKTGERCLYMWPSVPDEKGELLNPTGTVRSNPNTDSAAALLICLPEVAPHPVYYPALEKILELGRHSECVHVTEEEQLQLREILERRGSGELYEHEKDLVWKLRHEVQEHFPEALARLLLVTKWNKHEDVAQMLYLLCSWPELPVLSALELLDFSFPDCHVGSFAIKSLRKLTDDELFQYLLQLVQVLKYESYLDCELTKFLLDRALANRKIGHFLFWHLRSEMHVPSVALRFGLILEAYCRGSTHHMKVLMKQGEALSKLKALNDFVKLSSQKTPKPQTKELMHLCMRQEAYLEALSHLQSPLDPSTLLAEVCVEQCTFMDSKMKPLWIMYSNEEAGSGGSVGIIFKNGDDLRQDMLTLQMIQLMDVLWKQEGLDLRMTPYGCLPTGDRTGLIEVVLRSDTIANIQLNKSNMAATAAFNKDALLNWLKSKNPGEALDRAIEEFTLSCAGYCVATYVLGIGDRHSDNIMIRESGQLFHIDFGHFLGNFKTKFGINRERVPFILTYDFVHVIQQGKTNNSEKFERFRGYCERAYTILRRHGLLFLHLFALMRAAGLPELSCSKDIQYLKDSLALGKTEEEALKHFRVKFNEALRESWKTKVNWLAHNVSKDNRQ

[15] = molecular target: PI3-kinase p110-alpha/p85-alpha (Homo sapiens, UniProt P42336); assay: Inhibition of p110alpha/p85alpha (unknown origin) using L-alpha-phosphatidylinositol incubated for 40 mins by ADP depletion detection based luciferase assay; format: protein-complex assay
Sequence of PI3-kinase p110-alpha/p85-alpha (P27986 whole entry): as the sequence (P27986 whole entry) above
Sequence of PI3-kinase p110-alpha/p85-alpha (P42336 whole entry): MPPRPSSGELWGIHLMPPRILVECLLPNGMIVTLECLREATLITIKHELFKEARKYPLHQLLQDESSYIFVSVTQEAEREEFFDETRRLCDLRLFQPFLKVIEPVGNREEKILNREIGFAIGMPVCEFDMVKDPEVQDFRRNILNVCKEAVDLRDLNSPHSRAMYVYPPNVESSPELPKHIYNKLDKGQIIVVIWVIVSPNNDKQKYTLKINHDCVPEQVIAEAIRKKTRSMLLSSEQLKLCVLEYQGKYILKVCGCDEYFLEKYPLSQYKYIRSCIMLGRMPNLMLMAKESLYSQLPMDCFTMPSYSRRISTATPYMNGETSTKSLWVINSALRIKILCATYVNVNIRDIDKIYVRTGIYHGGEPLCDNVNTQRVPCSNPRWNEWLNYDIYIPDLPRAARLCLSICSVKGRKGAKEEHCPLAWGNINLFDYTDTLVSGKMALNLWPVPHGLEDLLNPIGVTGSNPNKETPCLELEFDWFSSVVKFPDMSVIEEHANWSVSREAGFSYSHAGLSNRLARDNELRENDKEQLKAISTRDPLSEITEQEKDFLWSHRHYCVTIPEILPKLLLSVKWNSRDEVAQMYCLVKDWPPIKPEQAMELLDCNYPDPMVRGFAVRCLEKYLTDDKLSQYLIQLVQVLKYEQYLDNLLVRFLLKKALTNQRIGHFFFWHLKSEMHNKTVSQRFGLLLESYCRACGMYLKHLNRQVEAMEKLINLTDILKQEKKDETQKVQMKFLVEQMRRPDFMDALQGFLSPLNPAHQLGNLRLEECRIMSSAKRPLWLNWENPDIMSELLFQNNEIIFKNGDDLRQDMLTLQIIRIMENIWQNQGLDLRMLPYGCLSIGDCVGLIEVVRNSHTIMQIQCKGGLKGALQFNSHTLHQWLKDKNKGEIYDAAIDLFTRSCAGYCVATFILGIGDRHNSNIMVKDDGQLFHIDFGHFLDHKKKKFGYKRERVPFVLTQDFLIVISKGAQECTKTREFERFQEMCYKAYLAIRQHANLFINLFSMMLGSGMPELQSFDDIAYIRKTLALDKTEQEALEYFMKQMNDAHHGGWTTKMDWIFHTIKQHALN

[16] = tested on: HCT-116; assay: Induction of cell cycle arrest in human HCT116 cells assessed as accumulation at G0/G1 phase at 3 uM after 24 hrs by propidium iodide staining based flow cytometry (reference value: 48.31%); format: functional
[17] = tested on: HCT-116; assay: Induction of cell cycle arrest in human HCT116 cells assessed as accumulation at S phase at 3 uM after 24 hrs by propidium iodide staining based flow cytometry (reference value: 38.71%); format: functional
[18] = tested on: Mus musculus; assay: Toxicity in mouse homografted with mouse S180 cells assessed as effect on body weight at 15 mg/kg, po once daily for 8 days; format: organism-based, CCRF S-180; set-up: dose 15 mg/kg, route oral; conditions: in vivo, 192 h; how it was run: as §2
[19] = tested on: HCT-116; assay: Induction of apoptosis in human HCT116 cells assessed as late apoptotic cells level at 3 uM after 24 hrs by annexin V-FITC/propidium iodide staining based flow cytometry (reference value: 3.08%); format: functional; how it was run: as §3
[20] = molecular target: PI3-kinase subunit gamma/Phosphoinositide 3-kinase regulatory subunit 5 (Homo sapiens, UniProt P48736); assay: Inhibition of p110gamma/PIK3R5 (unknown origin) using L-alpha-phosphatidylinositol incubated for 40 mins by ADP depletion detection based luciferase assay; format: protein-complex assay
[21] = tested on: CCRF S-180; assay: Antitumor activity against mouse S180 cells homografted in mouse assessed as reduction tumor weight at 15 mg/kg, po once daily for 8 days; format: functional; conditions: CCRF S-180, 192 h; how it was run: as §2
[22] = tested on: HCT-116; assay: Induction of cellular morphological changes in human HCT116 cells assessed as induction of fragmentation at 1 and 10 uM after 24 hrs by Hoechst staining based phase contrast microscopy; format: functional, cell-based; how it was run: as §4
[23] = tested on: HCT-116; assay: Induction of cell cycle arrest in human HCT116 cells assessed as accumulation at G2/M phase at 3 uM after 24 hrs by propidium iodide staining based flow cytometry (reference value: 12.98%); format: functional
[24] = tested on: HCT-116; assay: Induction of apoptosis in human HCT116 cells at 1 uM after 24 hrs by annexin V-FITC/propidium iodide staining based flow cytometry; format: functional; how it was run: as §3
[25] = tested on: HCT-116; assay: Induction of apoptosis in human HCT116 cells at 3 uM after 24 hrs by annexin V-FITC/propidium iodide staining based flow cytometry; format: functional; how it was run: as §3
[26] = tested on: HCT-116; assay: Induction of nuclear fragmentation in human HCT116 cells at 0. 1 to 10 uM after 24 hrs by Hoechst staining based fluorescent microscopy; format: functional, cell-based; how it was run: as §4
[27] = tested on: HCT-116; assay: Induction of chromatin condensation in human HCT116 cells at 0. 1 to 10 uM after 24 hrs by Hoechst staining based fluorescent microscopy; format: functional, cell-based; how it was run: as §4

COc1cc(C(N)=O)cc(-c2nc(N3CCOCC3)c3cc(OC)c(OCCN4CCCC4)cc3n2)c1
IC50 [1]: 9370 nM
IC50 [2]: 1010 nM
IC50 [3]: 810 nM
IC50 [4]: 2450 nM

COc1cc2nc(-c3cnc(N)nc3)nc(N3CCOCC3)c2cc1OC
IC50 [1]: 3210 nM
IC50 [2]: 1380 nM
IC50 [3]: 420 nM
IC50 [4]: 5000 nM

COCCOc1cc2nc(-c3cc(OC)cc(C(N)=O)c3)nc(N3CCOCC3)c2cc1OCCOC
IC50 [2]: 7520 nM
IC50 [3]: 9040 nM

COc1cc2nc(-c3cc(OCc4ccccc4)cc(C(N)=O)c3)nc(N3CCOCC3)c2cc1OC
IC50 [2]: 6930 nM
IC50 [3]: 3830 nM

COc1cc2nc(-c3cccc(C(N)=O)c3)nc(N3CCOCC3)c2cc1OC
IC50 [1]: 26100 nM
IC50 [2]: 2140 nM
IC50 [3]: 900 nM
IC50 [4]: 1570 nM

COc1cc(C(N)=O)cc(-c2nc(N3CCOCC3)c3cc(OC)c(OCc4ccccc4)cc3n2)c1
IC50 [2]: 10300 nM
IC50 [3]: 6450 nM

COc1cc(C(N)=O)cc(-c2nc(N3CCOCC3)c3cc(OC)c(OCC(=O)N4CCOCC4)cc3n2)c1
IC50 [2]: 24400 nM
IC50 [3]: 6480 nM

COc1cc(C(N)=O)cc(-c2nc(N3CCOCC3)c3cc(OC)c(OCCN4CCCCC4)cc3n2)c1
IC50 [2]: 6380 nM
IC50 [3]: 1280 nM

COc1cc2nc(-c3ccc(OC)c(C(N)=O)c3)nc(N3CCOCC3)c2cc1OC
IC50 [1]: 9630 nM
IC50 [2]: 1220 nM
IC50 [3]: 470 nM
IC50 [4]: 1900 nM

COc1cc(C(N)=O)cc(-c2nc(N3CCOCC3)c3cc(OC)c(OC)cc3n2)c1
IC50 [1]: 9220 nM
IC50 [2]: 1750 nM
IC50 [3]: 450 nM
IC50 [4]: 1010 nM

COc1cc2nc(-c3cc(OC(F)(F)F)cc(C(N)=O)c3)nc(N3CCOCC3)c2cc1OC
inhibition [5]: Active
IC50 [6]: 128 nM
inhibition in vivo at 30 mg/kg [7]: 64.2%
Activity [8]: 11.5%
IC50 [1]: 1680 nM
Activity [9]: 16.25%
Activity [10]: 6.76%
Activity [11]: Non-toxic
Activity [12]: Active
IC50 [2]: 1090 nM
Activity [13]: Active
IC50 [14]: 330 nM
IC50 [15]: 96 nM
Activity [16]: 56.69%
Activity [17]: 20.11%
IC50 [3]: 300 nM
Activity [18]: Non-toxic
Activity [19]: 7.59%
IC50 [20]: 465 nM
inhibition in vivo at 15 mg/kg [21]: 49.3%
Activity [22]: Active
Activity [23]: 23.19%
Activity [24]: 22.7%
Activity [25]: 27.3%
IC50 [4]: 600 nM
Activity [26]: Active
Activity [27]: Active

COc1cc2nc(-c3ccc(OCc4ccccc4)c(C(N)=O)c3)nc(N3CCOCC3)c2cc1OC
IC50 [2]: 7900 nM
IC50 [3]: 5030 nM

COc1cc2nc(-c3cc(C(N)=O)cc(C(F)(F)F)c3)nc(N3CCOCC3)c2cc1OC
IC50 [1]: 4750 nM
IC50 [2]: 2030 nM
IC50 [3]: 710 nM
IC50 [4]: 1190 nM

COCCOc1cc2c(N3CCOCC3)nc(-c3cc(OC)cc(C(N)=O)c3)nc2cc1OC
IC50 [2]: 5190 nM
IC50 [3]: 890 nM

COCCOc1cc2nc(-c3cc(OC)cc(C(N)=O)c3)nc(N3CCOCC3)c2cc1OC
IC50 [2]: > 20000 nM
IC50 [3]: 2700 nM
